Converted amounts (≈) assume the structure as drawn. One block for each molecule: values may come before it. The source made the active and inactive calls. The rule behind the calls is not given here.
Assays:
[1] = target: T1, Serine-protein kinase ATM (Homo sapiens, UniProt Q13315); assay: Inhibition of ATM in human HT-29 cells assessed as reduction in ATM phosphorylation at Ser-1981 residue up to 30 uM incubated for 1 hr followed by X-ray irradiation by Hoeschst staining based plate reader analysis; type: cell-based
[2] = physchem; details: octanol/buffer, pH 7.4
[3] = in vitro; details: rat, hepatocytes
[4] = target: T1, Serine-protein kinase ATM; assay: Inhibition of ATM phosphorylation at Ser-1981 residue in human HT-29 cells incubated for 1 hr followed by X-ray irradiation by Hoechst staining based fluorescence plate reader analysis; type: cell-based
[5] = target: Serine/threonine-protein kinase ATR (Homo sapiens, UniProt Q13535); assay: Inhibition of ATR in human HT-29 cells assessed as reduction in Chk1 phosphorylation at Ser-345 residue after 60 mins in presence of 4-nitroquinoline-1-oxide by Hoechst 33258 staining based plate reader analysis; type: cell-based
[6] = in vitro; details: human, hepatocytes
[7] = target: Voltage-gated inwardly rectifying potassium channel KCNH2 (Homo sapiens, UniProt Q12809)
Sequence of Voltage-gated inwardly rectifying potassium channel KCNH2 (Q12809 whole entry): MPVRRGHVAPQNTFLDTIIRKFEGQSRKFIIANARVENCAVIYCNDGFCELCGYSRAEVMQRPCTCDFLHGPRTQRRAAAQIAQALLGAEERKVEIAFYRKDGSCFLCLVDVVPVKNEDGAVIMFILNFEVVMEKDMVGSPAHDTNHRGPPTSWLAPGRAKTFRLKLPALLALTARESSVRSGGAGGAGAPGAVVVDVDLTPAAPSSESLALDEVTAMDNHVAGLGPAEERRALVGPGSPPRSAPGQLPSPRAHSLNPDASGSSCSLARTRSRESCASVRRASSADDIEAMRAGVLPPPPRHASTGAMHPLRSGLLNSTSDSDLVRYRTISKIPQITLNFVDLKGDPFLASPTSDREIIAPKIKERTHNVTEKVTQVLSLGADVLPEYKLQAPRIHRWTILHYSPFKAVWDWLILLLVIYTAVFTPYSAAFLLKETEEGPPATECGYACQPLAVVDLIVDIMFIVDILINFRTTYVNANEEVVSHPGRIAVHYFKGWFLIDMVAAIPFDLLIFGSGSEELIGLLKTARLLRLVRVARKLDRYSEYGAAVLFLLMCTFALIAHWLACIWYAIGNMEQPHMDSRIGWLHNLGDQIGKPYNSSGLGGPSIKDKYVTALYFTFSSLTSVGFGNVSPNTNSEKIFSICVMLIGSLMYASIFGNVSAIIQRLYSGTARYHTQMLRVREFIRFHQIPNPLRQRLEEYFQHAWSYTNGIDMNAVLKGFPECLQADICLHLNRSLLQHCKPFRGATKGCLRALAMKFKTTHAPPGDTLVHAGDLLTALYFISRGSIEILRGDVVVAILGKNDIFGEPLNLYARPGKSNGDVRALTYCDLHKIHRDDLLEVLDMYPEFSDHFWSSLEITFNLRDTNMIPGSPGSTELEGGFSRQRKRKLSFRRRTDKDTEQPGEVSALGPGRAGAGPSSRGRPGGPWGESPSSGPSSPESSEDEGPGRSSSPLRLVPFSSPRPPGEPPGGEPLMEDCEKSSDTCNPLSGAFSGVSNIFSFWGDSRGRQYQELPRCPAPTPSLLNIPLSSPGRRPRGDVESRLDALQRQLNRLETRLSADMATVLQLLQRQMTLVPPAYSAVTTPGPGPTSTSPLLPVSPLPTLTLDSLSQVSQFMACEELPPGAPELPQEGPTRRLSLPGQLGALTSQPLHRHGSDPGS

[8] = Volume of distribution at steady state in dog at 1 mg/kg, iv or 2 mg/kg, po; type: ADME, organism-based, Canis lupus familiaris; details: in vivo, read-out: Vdss
[9] = target: T2, DNA-dependent protein kinase catalytic subunit (Homo sapiens, UniProt P78527); assay: Inhibition of DNAPK (unknown origin) using p53-based peptide substrate preincubated for 5 min prior to ATP addition
[10] = target: Dual specificity protein kinase CLK1 (Homo sapiens) (UniProt P49759); assay: Inhibition of N-terminal His6-tagged recombinant human CLK1 (130-end residues) expressed in baculovirus infected Sf21 cells at 1 uM relative to control
Sequence of Dual specificity protein kinase CLK1 (Homo sapiens) (P49759 whole entry, looked up): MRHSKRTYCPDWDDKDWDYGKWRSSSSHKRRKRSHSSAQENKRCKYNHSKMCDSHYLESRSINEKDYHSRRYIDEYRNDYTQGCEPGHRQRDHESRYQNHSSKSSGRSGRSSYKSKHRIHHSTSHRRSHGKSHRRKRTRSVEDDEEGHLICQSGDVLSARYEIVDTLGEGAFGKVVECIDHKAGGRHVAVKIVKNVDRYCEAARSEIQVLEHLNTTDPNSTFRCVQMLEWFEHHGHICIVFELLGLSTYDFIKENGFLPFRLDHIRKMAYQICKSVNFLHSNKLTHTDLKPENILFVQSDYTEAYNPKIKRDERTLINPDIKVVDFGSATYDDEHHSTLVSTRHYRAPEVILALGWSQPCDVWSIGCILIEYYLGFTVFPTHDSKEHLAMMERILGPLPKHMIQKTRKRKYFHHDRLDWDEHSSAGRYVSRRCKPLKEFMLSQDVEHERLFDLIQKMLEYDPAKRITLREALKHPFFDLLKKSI

[11] = Apparent permeability from apical to basolateral side in human Caco2 cells; type: ADME, cell-based; details: Caco-2
[12] = Thermodynamic solubility of the compound in 0.1M aqueous phosphate buffer at pH 7.4 after 24 hrs by LC-UV analysis; type: physicochemical; details: read-out: Therm_solubility
How it was run: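 Solid samples equilibrated in 0.1 M aqueous phosphate buffer, pH 7.4, for 24 h at 25 °C.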

[13] = AUC (0 to 24 hrs) in nude mouse at 50 mg/kg, po; type: ADME, organism-based; design: dose 50 mg/kg, time < 24 hr, route oral; details: in vivo
How it was run: (§1)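 Nude mice, single oral dose of 50 mg/kg. Vehicle was either a propylene glycol aqueous solution or 10% DMSO:90% captisol solution.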

[14] = target: Phosphatidylinositol 4,5-bisphosphate 3-kinase catalytic subunit gamma isoform (Homo sapiens, UniProt P48736); assay: Inhibition of human recombinant PI3Kgamma using PIP2/ATP as substrate incubated for 20 mins followed by substrate addition by Kinase Glo reagent based luminescence assay
Sequence of Phosphatidylinositol 4,5-bisphosphate 3-kinase catalytic subunit gamma isoform (P48736 whole entry, canonical isoform): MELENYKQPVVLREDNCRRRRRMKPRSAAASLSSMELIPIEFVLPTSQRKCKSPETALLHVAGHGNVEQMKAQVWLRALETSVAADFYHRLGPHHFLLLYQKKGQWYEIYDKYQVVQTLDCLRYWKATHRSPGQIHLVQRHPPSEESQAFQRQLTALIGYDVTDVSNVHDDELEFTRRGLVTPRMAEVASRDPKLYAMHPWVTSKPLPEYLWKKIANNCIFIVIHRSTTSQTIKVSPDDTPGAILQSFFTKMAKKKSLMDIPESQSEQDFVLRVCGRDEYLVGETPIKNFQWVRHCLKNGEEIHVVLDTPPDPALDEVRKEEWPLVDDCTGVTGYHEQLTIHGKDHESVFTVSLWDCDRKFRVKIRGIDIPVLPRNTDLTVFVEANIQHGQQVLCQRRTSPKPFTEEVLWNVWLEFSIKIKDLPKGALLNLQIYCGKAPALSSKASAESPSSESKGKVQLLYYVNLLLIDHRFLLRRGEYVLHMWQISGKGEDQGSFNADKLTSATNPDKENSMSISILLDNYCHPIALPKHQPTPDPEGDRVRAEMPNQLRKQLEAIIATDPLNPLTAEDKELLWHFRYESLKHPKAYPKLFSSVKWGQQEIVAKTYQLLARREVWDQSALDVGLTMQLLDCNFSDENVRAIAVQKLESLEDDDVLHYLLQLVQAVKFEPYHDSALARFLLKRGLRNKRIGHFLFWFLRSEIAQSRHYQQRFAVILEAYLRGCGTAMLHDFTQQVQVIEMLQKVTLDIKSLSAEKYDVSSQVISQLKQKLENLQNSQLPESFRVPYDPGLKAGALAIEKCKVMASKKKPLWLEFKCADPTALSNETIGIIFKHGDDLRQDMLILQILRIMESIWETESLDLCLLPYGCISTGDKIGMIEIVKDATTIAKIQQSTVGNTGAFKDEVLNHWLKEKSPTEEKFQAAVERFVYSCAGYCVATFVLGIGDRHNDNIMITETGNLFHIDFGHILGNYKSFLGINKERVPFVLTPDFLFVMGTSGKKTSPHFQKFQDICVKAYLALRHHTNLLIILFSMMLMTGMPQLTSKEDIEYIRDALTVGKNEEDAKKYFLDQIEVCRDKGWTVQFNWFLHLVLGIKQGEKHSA

[15] = Intrinsic clearance in human hepatocytes assessed per million cells; type: ADME, cell-based, Hepatocyte; details: read-out: CLH
How it was run: (§2)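 Intrinsic clearance measured in hepatocytes of each species, reported as µL/min/10⁶ cells.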

[16] = Fraction unbound in human plasma by equilibrium dialysis method; type: ADME, cell-free
[17] = target: Dual specificity protein kinase CLK4 (Homo sapiens) (UniProt Q9HAZ1); assay: Inhibition of recombinant human CLK4 at 1 uM
[18] = target: Vascular endothelial growth factor receptor 2 (Homo sapiens, UniProt P35968); assay: Inhibition of KDR (unknown origin)
[19] = Clearance in Han Wistar rat at 2 mg/kg, iv or 5 mg/kg, po; type: ADME, organism-based; details: in vivo
[20] = system: Mus musculus; assay: Time duration during which free plasma concentration stays above in-vitro ATM IC50 level in nude mouse at 50 mg/kg, po; type: ADME, organism-based; details: in vivo; how it was run: as §1
[21] = Oral bioavailability in dog at 2 mg/kg; type: ADME, organism-based, Canis lupus familiaris; details: in vivo
[22] = Oral bioavailability in Han Wistar rat at 5 mg/kg; type: ADME, organism-based; details: in vivo
[23] = Fraction unbound in mouse plasma by equilibrium dialysis method; type: ADME, cell-free
[24] = Cmax in nude mouse at 50 mg/kg, po; type: ADME, organism-based; design: dose 50 mg/kg, route oral; details: in vivo; how it was run: as §1
[25] = Intrinsic clearance in rat hepatocytes assessed per million cells; type: ADME, cell-based, Hepatocyte; details: read-out: CLH; how it was run: as §2
[26] = target: T3, Phosphatidylinositol 4,5-bisphosphate 3-kinase catalytic subunit alpha isoform (Homo sapiens, UniProt P42336); assay: Inhibition of PI3Kalpha in human BT474 cells assessed as reduction in AKT phosphorylation at Thr-308 residue; type: cell-based
T3 sequence (P42336 whole entry, canonical isoform): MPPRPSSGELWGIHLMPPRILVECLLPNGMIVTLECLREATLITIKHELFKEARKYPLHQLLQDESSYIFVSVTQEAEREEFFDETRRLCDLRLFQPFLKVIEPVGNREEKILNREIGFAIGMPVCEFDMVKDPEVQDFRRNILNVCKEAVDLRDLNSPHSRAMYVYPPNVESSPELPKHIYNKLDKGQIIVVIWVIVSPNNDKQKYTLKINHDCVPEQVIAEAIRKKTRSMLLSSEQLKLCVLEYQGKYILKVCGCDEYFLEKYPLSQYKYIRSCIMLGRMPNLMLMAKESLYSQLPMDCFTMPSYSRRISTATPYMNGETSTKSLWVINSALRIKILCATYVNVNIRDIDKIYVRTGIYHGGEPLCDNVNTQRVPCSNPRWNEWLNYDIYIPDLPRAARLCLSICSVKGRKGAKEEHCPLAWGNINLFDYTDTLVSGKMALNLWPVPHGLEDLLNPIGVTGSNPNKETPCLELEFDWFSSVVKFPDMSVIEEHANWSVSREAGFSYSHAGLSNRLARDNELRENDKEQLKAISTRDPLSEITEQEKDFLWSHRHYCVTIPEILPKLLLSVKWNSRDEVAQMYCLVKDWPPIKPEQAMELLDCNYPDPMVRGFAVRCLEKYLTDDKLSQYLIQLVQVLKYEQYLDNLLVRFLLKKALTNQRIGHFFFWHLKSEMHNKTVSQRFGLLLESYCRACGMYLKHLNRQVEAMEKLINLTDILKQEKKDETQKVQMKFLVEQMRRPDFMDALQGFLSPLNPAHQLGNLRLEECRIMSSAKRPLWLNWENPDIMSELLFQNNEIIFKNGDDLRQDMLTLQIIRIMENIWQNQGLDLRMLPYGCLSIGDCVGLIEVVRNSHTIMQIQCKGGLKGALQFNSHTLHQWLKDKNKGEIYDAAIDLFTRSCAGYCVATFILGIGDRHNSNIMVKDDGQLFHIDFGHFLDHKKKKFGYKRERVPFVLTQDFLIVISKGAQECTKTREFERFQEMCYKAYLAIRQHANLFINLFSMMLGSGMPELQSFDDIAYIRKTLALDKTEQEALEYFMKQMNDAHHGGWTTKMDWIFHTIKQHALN

[27] = Fraction unbound in rat plasma by equilibrium dialysis method; type: ADME, cell-free
[28] = target: Serine/threonine-protein kinase mTOR (Homo sapiens, UniProt P42345); assay: Inhibition of C-terminal FLAG-tagged recombinant mTOR (1362 to 2549 residues) (unknown origin) using Biotin-Ahx-Lys-Lys-Ala-Asn-Gln-Val-Phe-Leu-Gly-Phe-Thr-Tyr-Val-Ala-Pro-Ser-Val-Leu-Glu-Ser-Val-Lys-Glu-NH2 as substrate after 90 mins by AlphaScreen assay
[29] = Clearance in dog at 1 mg/kg, iv or 2 mg/kg, po; type: ADME, organism-based, Canis lupus familiaris; details: in vivo
[30] = target: T4, Tyrosine-protein kinase Mer (Homo sapiens) (UniProt Q12866); assay: Inhibition of N-terminal GST-tagged recombinant human Mer (557 to 882 residues) expressed in baculovirus infected Sf21 cells using GGMEDIYFEFMGGKKK as substrate at 1 uM relative to control
T4 sequence (whole entry): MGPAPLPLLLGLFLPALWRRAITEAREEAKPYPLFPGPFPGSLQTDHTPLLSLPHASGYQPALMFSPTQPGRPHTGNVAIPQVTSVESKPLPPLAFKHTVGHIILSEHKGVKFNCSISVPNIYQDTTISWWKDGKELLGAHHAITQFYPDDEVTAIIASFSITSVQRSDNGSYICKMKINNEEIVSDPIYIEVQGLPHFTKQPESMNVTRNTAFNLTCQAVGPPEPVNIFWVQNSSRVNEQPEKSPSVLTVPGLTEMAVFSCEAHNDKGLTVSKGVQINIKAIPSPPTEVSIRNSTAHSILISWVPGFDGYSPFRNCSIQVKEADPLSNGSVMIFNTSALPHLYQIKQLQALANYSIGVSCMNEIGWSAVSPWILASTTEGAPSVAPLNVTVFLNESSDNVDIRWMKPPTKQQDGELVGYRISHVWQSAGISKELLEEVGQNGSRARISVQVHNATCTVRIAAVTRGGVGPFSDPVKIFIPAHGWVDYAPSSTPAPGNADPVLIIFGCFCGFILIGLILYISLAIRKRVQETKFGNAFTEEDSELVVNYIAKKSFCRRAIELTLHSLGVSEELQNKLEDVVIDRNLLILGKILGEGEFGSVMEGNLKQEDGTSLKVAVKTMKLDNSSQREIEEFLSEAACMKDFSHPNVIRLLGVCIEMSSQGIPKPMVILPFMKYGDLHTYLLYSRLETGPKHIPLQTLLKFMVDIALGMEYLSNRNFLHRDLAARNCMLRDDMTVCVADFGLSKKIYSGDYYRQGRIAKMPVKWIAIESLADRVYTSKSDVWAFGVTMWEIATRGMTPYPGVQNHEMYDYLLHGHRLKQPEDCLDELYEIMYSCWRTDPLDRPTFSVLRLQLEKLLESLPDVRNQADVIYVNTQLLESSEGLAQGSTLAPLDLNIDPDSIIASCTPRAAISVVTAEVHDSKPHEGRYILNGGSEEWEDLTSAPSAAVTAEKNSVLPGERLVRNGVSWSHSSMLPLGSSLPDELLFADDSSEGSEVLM

[31] = target: T2, DNA-dependent protein kinase catalytic subunit; assay: Inhibition of DNAPK phosphorylation at Ser-2056 residue in human HT-29 cells; type: cell-based
[32] = target: Glycogen synthase kinase-3 beta (Homo sapiens, UniProt P49841); assay: Inhibition of GSK3beta (unknown origin)
[33] = system: SW-620; assay: Antitumor activity against human SW620 cells xenografted in immunocompromised athymic Swiss nude mouse assessed as tumor growth inhibition at 50 mg/kg bid administered via oral gavage for 3 days a week for 3 weeks regime after 24 hrs of topoisomerase-1 inhibitor irinotecan administration; type: functional, organism-based
[34] = Intrinsic clearance in dog hepatocytes assessed per million cells; type: ADME, cell-based, Canis lupus familiaris, Hepatocyte; details: read-out: CLH; how it was run: as §2
[35] = Fraction unbound in dog plasma by equilibrium dialysis method; type: ADME, cell-free, Canis lupus familiaris
[36] = target: T5, Phosphatidylinositol 4,5-bisphosphate 3-kinase catalytic subunit beta isoform (Homo sapiens, UniProt P42338); assay: Inhibition of human recombinant PI3Kbeta using PIP2/ATP as substrate incubated for 20 mins followed by substrate addition by Kinase Glo reagent based luminescence assay
T5 sequence (P42338 whole entry, canonical isoform): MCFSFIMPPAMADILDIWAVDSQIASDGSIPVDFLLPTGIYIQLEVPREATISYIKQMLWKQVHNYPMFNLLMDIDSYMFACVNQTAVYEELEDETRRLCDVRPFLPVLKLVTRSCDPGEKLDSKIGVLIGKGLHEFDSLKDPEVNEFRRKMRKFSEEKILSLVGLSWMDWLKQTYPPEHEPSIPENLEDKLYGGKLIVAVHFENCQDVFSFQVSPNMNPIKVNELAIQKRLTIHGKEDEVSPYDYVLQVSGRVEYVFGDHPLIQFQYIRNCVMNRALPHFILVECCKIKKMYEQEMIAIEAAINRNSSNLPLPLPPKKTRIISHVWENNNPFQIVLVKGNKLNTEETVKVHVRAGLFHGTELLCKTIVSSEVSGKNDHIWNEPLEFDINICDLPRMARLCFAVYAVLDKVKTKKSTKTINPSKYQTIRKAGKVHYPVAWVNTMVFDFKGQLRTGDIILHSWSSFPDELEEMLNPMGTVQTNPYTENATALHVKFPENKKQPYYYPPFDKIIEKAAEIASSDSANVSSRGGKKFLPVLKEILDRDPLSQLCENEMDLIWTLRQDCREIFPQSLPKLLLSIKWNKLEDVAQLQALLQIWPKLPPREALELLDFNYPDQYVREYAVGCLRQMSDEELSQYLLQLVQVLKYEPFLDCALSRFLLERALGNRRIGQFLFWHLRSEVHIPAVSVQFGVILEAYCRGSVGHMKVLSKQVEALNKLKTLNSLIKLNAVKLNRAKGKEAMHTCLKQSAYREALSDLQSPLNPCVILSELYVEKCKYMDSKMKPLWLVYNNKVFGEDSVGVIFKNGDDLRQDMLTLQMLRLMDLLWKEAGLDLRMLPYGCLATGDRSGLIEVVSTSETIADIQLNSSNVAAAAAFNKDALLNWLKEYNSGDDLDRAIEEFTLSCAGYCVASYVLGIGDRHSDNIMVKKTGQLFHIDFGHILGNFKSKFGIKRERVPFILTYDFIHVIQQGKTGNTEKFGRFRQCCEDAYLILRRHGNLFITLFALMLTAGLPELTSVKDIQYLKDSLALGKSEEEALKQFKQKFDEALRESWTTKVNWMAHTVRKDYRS

[37] = Volume of distribution at steady state in Han Wistar rat at 2 mg/kg, iv or 5 mg/kg, po; type: ADME, organism-based; details: in vivo, read-out: Vdss
[38] = Intrinsic clearance in mouse hepatocytes assessed per million cells; type: ADME, cell-based, Hepatocyte; details: read-out: CLH; how it was run: as §2
[39] = target: T3, Phosphatidylinositol 4,5-bisphosphate 3-kinase catalytic subunit alpha isoform; assay: Inhibition of human recombinant PI3Kalpha using PIP2/ATP as substrate incubated for 20 mins followed by substrate addition by Kinase Glo reagent based luminescence assay
[40] = target: T5, Phosphatidylinositol 4,5-bisphosphate 3-kinase catalytic subunit beta isoform; assay: Inhibition of PI3Kbeta (unknown origin) by cell based assay
[41] = Volume of distribution at steady state in dog at 1.7 mg/kg, iv or 4.2 mg/kg, po; type: ADME, organism-based, Canis lupus familiaris; details: in vivo, read-out: Vdss
[42] = Oral bioavailability in dog at 4.2 mg/kg; type: ADME, organism-based, Canis lupus familiaris; details: in vivo
[43] = Clearance in dog at 1.7 mg/kg, iv or 4.2 mg/kg, po; type: ADME, organism-based, Canis lupus familiaris; details: in vivo
[44] = system: SW-620; assay: Antitumor activity against human SW620 cells xenografted in immunocompromised athymic Swiss nude mouse assessed as tumor growth inhibition at 50 mg/kg, ip once in a week for 3 weeks regime starting day 1 post xenograft; type: functional, organism-based
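For logD in this document: determined by the shake flask method.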

inhibition [1]: inactive
logD [2]: > 4.3
hepatocyte CLint at 1.5 h [3]: 260 µL/min/1e6 cells
IC50 [4]: > 30 µM
IC50 [5]: > 30 µM
hepatocyte CLint at 1.5 h [6]: 42 µL/min/1e6 cells
SMILES: CCC(CC)COc1c(C(N)=O)cnc2ccc(-c3cccnc3)cc12
IC50 [7]: 2.1 µM

Vd [8]: 1.4 L/kg
IC50 [9]: 0.37 µM
inhibition [10]: 57%
Papp A→B [11]: 14 ×10⁻⁶ cm/s
solubility thermodynamic at 24 h [12]: 69 µM (≈ 30 µg/mL)
AUC(0-t) at 24 h [13]: 33 µM·h
IC50 [14]: 7.1 µM
hepatocyte CLint [15]: < 1.5 µL/min/1e6 cells
fraction unbound [16]: 0.18
inhibition [17]: 55%
IC50 [18]: 79 µM
clearance [19]: 13 mL/min/kg
Time [20]: 10 h
bioavailability [21]: 71%
bioavailability [22]: 29%
fraction unbound [23]: 0.17
Cmax [24]: 17 µM
hepatocyte CLint [25]: 5.3 µL/min/1e6 cells
IC50 [26]: 18.8 µM
fraction unbound [27]: 0.12
logD [2]: 2.7
hepatocyte CLint at 1.5 h [3]: 5.3 µL/min/1e6 cells
IC50 [28]: 1.48 µM
clearance [29]: 13 mL/min/kg
inhibition [30]: 56%
IC50 [31]: > 30 µM
IC50 [32]: > 100 µM
hepatocyte CLint at 1.5 h [6]: < 1.5 µL/min/1e6 cells
hepatocyte CLint [34]: 2 µL/min/1e6 cells
fraction unbound [35]: 0.18
IC50 [36]: 12.8 µM
Vd [37]: 1 L/kg
hepatocyte CLint [38]: 28 µL/min/1e6 cells
IC50 [39]: 0.445 µM
IC50 [40]: > 17.5 µM
SMILES: COCc1ccc(-c2cc3c(N[C@@H](C)c4ccn(C)n4)c(C(N)=O)cnc3cc2F)cn1
TGI [33]: Active

solubility thermodynamic at 24 h [12]: 590 µM (≈ 248 µg/mL)
AUC(0-t) at 24 h [13]: 40 µM·h
Vd [41]: 2.6 L/kg
hepatocyte CLint [15]: < 2.6 µL/min/1e6 cells
clearance [19]: 18 mL/min/kg
Time [20]: 10 h
bioavailability [22]: 46%
Cmax [24]: 6 µM
hepatocyte CLint [25]: < 5.3 µL/min/1e6 cells
logD [2]: 2.5
hepatocyte CLint at 1.5 h [3]: < 5.3 µL/min/1e6 cells
hepatocyte CLint at 1.5 h [6]: < 2.6 µL/min/1e6 cells
hepatocyte CLint [34]: 11 µL/min/1e6 cells
bioavailability [42]: 31%
Vd [37]: 1.1 L/kg
clearance [43]: 50 mL/min/kg
hepatocyte CLint [38]: 18 µL/min/1e6 cells
SMILES: COCc1ccc(-c2ccc3ncc(C(N)=O)c(N[C@@H](C)C4CCOCC4)c3c2)cn1

SMILES: CCc1c2c(nc3ccc(OC(=O)N4CCC(N5CCCCC5)CC4)cc13)-c1cc3c(c(=O)n1C2)COC(=O)[C@]3(O)CC
TGI [44]: Active

— ChEMBL document CHEMBL4477207, “Discovery of Novel 3-Quinoline Carboxamides as Potent, Selective, and Orally Bioavailable Inhibitors of Ataxia Telangiectasia Mutated (ATM) Kinase” (J Med Chem, 2016)
